From ChEMBL document CHEMBL3864121, “Development of ebsulfur analogues as potent antibacterials against methicillin-resistant Staphylococcus aureus” (Bioorg Med Chem, 2016)
In brackets after ≈: the same amount, converted by molar mass.

Assays:
Format in all cases: functional
Staphylococcus aureus [1] = experiment: Antibacterial activity against methicillin-sensitive Staphylococcus aureus ATCC 6538 measured after overnight incubation by broth double-dilution method
Procedure, shortened: (§1)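 MIC by broth double-dilution in liquid Mueller-Hinton medium. Values are reported in µg/mL.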

Staphylococcus aureus [2] = experiment: Antibacterial activity against methicillin-sensitive Staphylococcus aureus ATCC 25923 measured after overnight incubation by broth double-dilution method; procedure, shortened: as §1
Staphylococcus aureus [3] = experiment: Antibacterial activity against methicillin-sensitive Staphylococcus aureus ATCC 29213 measured after overnight incubation by broth double-dilution method; procedure, shortened: as §1
Staphylococcus aureus [4] = experiment: Antibacterial activity against methicillin-resistant Staphylococcus aureus ATCC 33591 measured after overnight incubation by broth double-dilution method; procedure, shortened: as §1
Staphylococcus aureus [5] = experiment: Antibacterial activity against methicillin-resistant Staphylococcus aureus 1 measured after overnight incubation by broth double-dilution method; procedure, shortened: as §1
Staphylococcus aureus [6] = experiment: Antibacterial activity against methicillin-resistant Staphylococcus aureus 2 measured after overnight incubation by broth double-dilution method; procedure, shortened: as §1
Staphylococcus aureus [7] = experiment: Antibacterial activity against methicillin-resistant Staphylococcus aureus BRS3 measured after overnight incubation by broth double-dilution method; procedure, shortened: as §1
Staphylococcus aureus [8] = experiment: Antibacterial activity against methicillin-resistant Staphylococcus aureus C1 measured after overnight incubation by broth double-dilution method; procedure, shortened: as §1
Staphylococcus aureus [9] = experiment: Antibacterial activity against methicillin-resistant Staphylococcus aureus C2 measured after overnight incubation by broth double-dilution method; procedure, shortened: as §1
Staphylococcus aureus [10] = experiment: Antibacterial activity against methicillin-resistant Staphylococcus aureus C7 measured after overnight incubation by broth double-dilution method; procedure, shortened: as §1
Staphylococcus aureus [11] = experiment: Antibacterial activity against methicillin-resistant Staphylococcus aureus C14 measured after overnight incubation by broth double-dilution method; procedure, shortened: as §1
Staphylococcus aureus [12] = experiment: Antibacterial activity against methicillin-resistant Staphylococcus aureus C16 measured after overnight incubation by broth double-dilution method; procedure, shortened: as §1
Staphylococcus aureus [13] = experiment: Antibacterial activity against methicillin-resistant Staphylococcus aureus C19 measured after overnight incubation by broth double-dilution method; procedure, shortened: as §1
Staphylococcus aureus [14] = experiment: Antibacterial activity against methicillin-resistant Staphylococcus aureus G1 measured after overnight incubation by broth double-dilution method; procedure, shortened: as §1
Staphylococcus aureus [15] = experiment: Antibacterial activity against methicillin-resistant Staphylococcus aureus G6 measured after overnight incubation by broth double-dilution method; procedure, shortened: as §1
Staphylococcus aureus [16] = experiment: Antibacterial activity against methicillin-resistant Staphylococcus aureus G12 measured after overnight incubation by broth double-dilution method; procedure, shortened: as §1
Staphylococcus aureus [17] = experiment: Antibacterial activity against methicillin-resistant Staphylococcus aureus G14 measured after overnight incubation by broth double-dilution method; procedure, shortened: as §1
Staphylococcus aureus [18] = experiment: Antibacterial activity against methicillin-resistant Staphylococcus aureus NRS4 measured after overnight incubation by broth double-dilution method; procedure, shortened: as §1
Staphylococcus aureus [19] = experiment: Antibacterial activity against methicillin-resistant Staphylococcus aureus NRS51 measured after overnight incubation by broth double-dilution method; procedure, shortened: as §1
Staphylococcus aureus [20] = experiment: Antibacterial activity against methicillin-resistant Staphylococcus aureus NRS77 measured after overnight incubation by broth double-dilution method; procedure, shortened: as §1
Staphylococcus aureus [21] = experiment: Antibacterial activity against methicillin-resistant Staphylococcus aureus S14 measured after overnight incubation by broth double-dilution method; procedure, shortened: as §1
Staphylococcus aureus [22] = experiment: Antibacterial activity against methicillin-resistant Staphylococcus aureus S17 measured after overnight incubation by broth double-dilution method; procedure, shortened: as §1
Staphylococcus aureus [23] = experiment: Antibacterial activity against methicillin-resistant Staphylococcus aureus S22 measured after overnight incubation by broth double-dilution method; procedure, shortened: as §1
Staphylococcus aureus [24] = experiment: Antibacterial activity against methicillin-resistant Staphylococcus aureus S24 measured after overnight incubation by broth double-dilution method; procedure, shortened: as §1
Staphylococcus aureus [25] = experiment: Antibacterial activity against methicillin-resistant Staphylococcus aureus USA100 measured after overnight incubation by broth double-dilution method; procedure, shortened: as §1
Staphylococcus aureus [26] = experiment: Antibacterial activity against methicillin-resistant Staphylococcus aureus USA200 measured after overnight incubation by broth double-dilution method; procedure, shortened: as §1
Staphylococcus aureus [27] = experiment: Antibacterial activity against methicillin-resistant Staphylococcus aureus USA300 measured after overnight incubation by broth double-dilution method; procedure, shortened: as §1
Staphylococcus aureus [28] = experiment: Antibacterial activity against methicillin-resistant Staphylococcus aureus USA600 measured after overnight incubation by broth double-dilution method; procedure, shortened: as §1
[29] = test system: Staphylococcus epidermidis; experiment: Antibacterial activity against Staphylococcus epidermidis ATCC 35984 measured after overnight incubation by broth double-dilution method; settings: RP62A
Procedure, shortened: (§2)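 MIC by broth double-dilution in Mueller-Hinton medium. Re-testing at the time-kill inoculum used 1×10^6 CFU/mL.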

Enterococcus faecalis [30] = experiment: Antibacterial activity against Enterococcus faecalis ATCC 29212 measured after overnight incubation by broth double-dilution method; procedure, shortened: as §2
Enterococcus faecalis [31] = experiment: Antibacterial activity against Enterococcus faecalis ATCC 49533 measured after overnight incubation by broth double-dilution method; procedure, shortened: as §2
Enterococcus faecium = experiment: Antibacterial activity against Enterococcus faecium BM4105-RF measured after overnight incubation by broth double-dilution method; procedure, shortened: as §1
Enterococcus = experiment: Antibacterial activity against Vancomycin-resistant Enterococcus measured after overnight incubation by broth double-dilution method; procedure, shortened: as §1
Listeria monocytogenes = experiment: Antibacterial activity against Listeria monocytogenes ATCC 19115 measured after overnight incubation by broth double-dilution method; procedure, shortened: as §2
[32] = test system: Mycolicibacterium smegmatis; experiment: Antibacterial activity against Mycobacterium smegmatis MC2-155 measured after overnight incubation by broth double-dilution method; settings: str. MC2 155; procedure, shortened: as §1

Row | SMILES | MIC (Staphylococcus aureus [1]) [µg/mL] | MIC (Staphylococcus aureus [2]) [µg/mL] | MIC (Staphylococcus aureus [3]) [µg/mL] | MIC (Staphylococcus aureus [4]) [µg/mL] | MIC (Staphylococcus aureus [5]) [µg/mL] | MIC (Staphylococcus aureus [6]) [µg/mL] | MIC (Staphylococcus aureus [7]) [µg/mL] | MIC (Staphylococcus aureus [8]) [µg/mL] | MIC (Staphylococcus aureus [9]) [µg/mL] | MIC (Staphylococcus aureus [10]) [µg/mL] | MIC (Staphylococcus aureus [11]) [µg/mL] | MIC (Staphylococcus aureus [12]) [µg/mL] | MIC (Staphylococcus aureus [13]) [µg/mL] | MIC (Staphylococcus aureus [14]) [µg/mL] | MIC (Staphylococcus aureus [15]) [µg/mL] | MIC (Staphylococcus aureus [16]) [µg/mL] | MIC (Staphylococcus aureus [17]) [µg/mL] | MIC (Staphylococcus aureus [18]) [µg/mL] | MIC (Staphylococcus aureus [19]) [µg/mL] | MIC (Staphylococcus aureus [20]) [µg/mL] | further results
1 | O=c1c2ccccc2sn1-c1ccc(Cl)cc1 | 3.9 (≈ 14.9 µM) | 2 (≈ 7.64 µM) | 2 (≈ 7.64 µM) | 1 (≈ 3.82 µM) | 1 (≈ 3.82 µM) | 1 (≈ 3.82 µM) | 3.9 (≈ 14.9 µM) | 2 (≈ 7.64 µM) | 1 (≈ 3.82 µM) | 1 (≈ 3.82 µM) | 3.9 (≈ 14.9 µM) | 3.9 (≈ 14.9 µM) | 1 (≈ 3.82 µM) | 2 (≈ 7.64 µM) | 2 (≈ 7.64 µM) | 2 (≈ 7.64 µM) | 1 (≈ 3.82 µM) | 3.9 (≈ 14.9 µM) | 3.9 (≈ 14.9 µM) | 3.9 (≈ 14.9 µM) | MIC (Staphylococcus aureus [21]): ≤ 0.25 µg/mL; MIC (Staphylococcus aureus [22]): 1 µg/mL (≈ 3.82 µM); MIC (Staphylococcus aureus [23]): 2 µg/mL (≈ 7.64 µM); MIC (Staphylococcus aureus [24]): 1 µg/mL (≈ 3.82 µM); MIC (Staphylococcus aureus [25]): 2 µg/mL (≈ 7.64 µM); MIC (Staphylococcus aureus [26]): 2 µg/mL (≈ 7.64 µM); MIC (Staphylococcus aureus [27]): 3.9 µg/mL (≈ 14.9 µM); MIC (Staphylococcus aureus [28]): 2 µg/mL (≈ 7.64 µM); MIC [29]: 1 µg/mL (≈ 3.82 µM); MIC (Enterococcus faecalis [30]): 62.5 µg/mL (≈ 239 µM); MIC (Enterococcus faecalis [31]): > 125 µg/mL; MIC (Enterococcus faecium): 31.3 µg/mL (≈ 120 µM); MIC (Enterococcus): 0.5 µg/mL (≈ 1.91 µM); MIC (Listeria monocytogenes): 1 µg/mL (≈ 3.82 µM); MIC [32]: 3.9 µg/mL (≈ 14.9 µM)
2 | CC(C)Cn1c(=O)c2ccccc2[s+]1[O-] (stereo not given) | > 125 | > 125 | > 125 | > 125 | > 125 | > 125 | > 125 | > 125 | > 125 | > 125 | > 125 | > 125 | > 125 | > 125 | > 125 | > 125 | > 125 | > 125 | > 125 | > 125 | MIC (Staphylococcus aureus [21]): > 125 µg/mL; MIC (Staphylococcus aureus [22]): > 125 µg/mL; MIC (Staphylococcus aureus [23]): > 125 µg/mL; MIC (Staphylococcus aureus [24]): > 125 µg/mL; MIC (Staphylococcus aureus [25]): > 125 µg/mL; MIC (Staphylococcus aureus [26]): > 125 µg/mL; MIC (Staphylococcus aureus [27]): > 125 µg/mL; MIC (Staphylococcus aureus [28]): > 125 µg/mL; MIC [29]: > 125 µg/mL; MIC (Enterococcus faecalis [30]): > 125 µg/mL; MIC (Enterococcus faecalis [31]): > 125 µg/mL; MIC (Enterococcus faecium): > 125 µg/mL; MIC (Enterococcus): > 125 µg/mL; MIC (Listeria monocytogenes): > 125 µg/mL; MIC [32]: > 125 µg/mL
